From PubChem BioAssay come the findings set out here.

A short description of assay [1]: S. cerevisiae growth inhibition in permissive medium (OD615), pilot counter-assay for S. cerevisiae lifespan shortening project, permissive growth control (AID 705;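 active means growth inhibition above 25% in both replicates, a cutoff set 3 SD above the mean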). The note with it: OD615, 24 h, at 10 µM, hits give high values. The procedure, abridged:
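System – S. cerevisiae with engineered DeaD lifespan system · Buffer or medium – SC raffinose/galactose permissive medium · Schedule – cells pre-grown 4 h, then 24 h compound exposure, 30 °C humidified · Technique – culture turbidity as optical density at 615 nm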

Assay [2] can be described thus: S. cerevisiae growth inhibition in restrictive medium, OD615, pilot screen, restrictive growth control, yeast lifespan reduction project (AID 706;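 active means growth inhibition above a set limit, 3 SD over mean compound inhibition, in both replicates, cut at about 43% in these data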;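 further: modified DeaD lifespan yeast strain shifted to restrictive glucose medium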). The note with it: OD615, 48 h, at 10 µM, hits give high values. The method, boiled down: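 Material: engineered S. cerevisiae DeaD strain / Medium: glucose-based CSMM-D restrictive medium / Compound: single dose of 10 µM compound final, 0.25% DMSO / Timing: 4 h pre-incubation, 48 h exposure at 30 °C / Technique: OD615 absorbance reading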

Assay [3] in a line: doxorubicin toxicity protection in MRP-1 cells – H69AR cells, CellTiter-Glo, duplicate, MRP-1 activator project, pilot screen (AID 807;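 active means viability increase at or above a cutoff of the median across tested compounds plus 3 SD, cut at about 8.5% in these data, passing the limit was not always enough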;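 further: compound pretreatment 18-22 h then 72 h combined with doxorubicin; 0% = doxorubicin alone and 100% = vehicle without doxorubicin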). The note with it: H69AR viability with doxorubicin, CellTiter-Glo luminescence; at 10 µM; hits give high values.
Assay [4] can be described thus: viability of HCT116 without oncogenic beta-catenin – human colon tumor cells, pilot screen (AID 823;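 active means cell viability at or below a set limit in both duplicate runs, the limit being the all-compound median minus 4 SD, cut at about 23% in these data, passing the limit was not always enough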;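 further: 0% = wells killed by 20 µM Hyamine and 100% = untreated DMSO cell wells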). The note with it: HCT116 beta-catenin knockout viability, CellTiter-Glo, 60 h; at 10 µM; hits give low values.
Assay [5] in a line: viability of PTEN-null HCT116 cells – cell-based, HCT116 clonal line, CellTiter-Glo, pilot screen (AID 824;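 active means viability at or below 27.92% in each of two runs, the all-compound median minus 4 SD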;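 further: 0% = 20 µM Hyamine control and 100% = vehicle cell control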). The note with it: HCT116 PTEN-deleted viability, 60 h, at 10 µM, hits give low values.
A short description of assay [6]: RAM pathway blockade in budding yeast – dse1pr::URA3 reporter, 5-FOA selection, pilot screen (AID 869).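 Further: 0% = DMSO wells with no growth and 100% = 10 µM 1-NA-PP1 with full growth; RAM network block rescues cells from 5-FOA so hits raise OD615 growth.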 The note with it: S. cerevisiae dse1pr::URA3 5-FOA growth, OD615, 2 d; at 10 µM; hits give high values; strain carries analog-sensitive mutant Cbk1 kinase.
Assay [7] is described as follows: RAM signaling pathway blockade in yeast – S. cerevisiae, Pdr1DBD-CYC8 efflux-inhibited sensitized strain, primary screen (AID 1298;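 active means RAM network inhibition above 8.4% in each of two replicates, 3 SD over the compound average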;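 further: 0% = DMSO untreated cells without growth and 100% = 10 µM 1-NA-PP1 full growth; higher means more yeast growth rescued from 5-FOA killing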). The note with it: S. cerevisiae cbk1-as DSE1-URA3 strain, 5-FOA growth OD615, 2 d; at 50 µM; hits give high values.

SMILES strings stand for the structures. Values without a mark were called inactive. Results filed as inconclusive are left out. Activity calls are given as the source filed them.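 How the source made its calls, unless noted: active means inhibition over a set limit, the all-compound mean plus 3 SD, in both replicate runs; inconclusive means over that limit in just one replicate run; inactive means at or under that limit in both runs.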

Consider `CCn1c(=O)cc(OCC(=O)Nc2ccccc2C#N)c2ccccc21`, for which the growth inhibition was -22.1% in assay [1] and -8.12% in assay [2]. Also, in assay [3], the viability increase was -1.86%. For the same molecule, the viability in assay [4] was 95.1%; in assay [5], 94.7%. Besides, the inhibition in assay [6] is 2.12%. In addition, the RAM network inhibition in assay [7] was 4.46%.
`CCCOc1nc2c(c(=O)n(C)c(=O)n2C)n1CCC`: the growth inhibition in assay [1] was -7.2%; in assay [2] it was -10.2%. Further, the viability increase in assay [3] was -2.13%. The viability in assay [4] was 82.2%; in assay [5], 86.6%. Also, the inhibition in assay [6] was 1.4%. Further, the RAM network inhibition in assay [7] was -0.88%.
Regarding `CCOC(=O)Cc1csc(NC(=O)c2c(-c3ccccc3)noc2C)n1`, the growth inhibition in assay [1] was -10.4%; in assay [2] it was -8.59%. In assay [3], the viability increase was 4.11%. The figures for the viability in assay [4] and in assay [5] were 99.4% and 101%, respectively. Further, the inhibition in assay [6] was -0.185%. Moreover, in assay [7], the RAM network inhibition is 1.54%.
Regarding `O=C(c1cnn2c(C(F)(F)F)cc(-c3ccco3)nc12)N1CCCCCC1`, the growth inhibition in assay [1] was -14.5%; in assay [2], -11.4%. Further, the viability increase in assay [3] was -4.15%. In addition, the figures for the viability in assay [4] and in assay [5] were 91.3% and 91.5%, respectively. In assay [6], the inhibition is 0.705%. Besides, in assay [7], the RAM network inhibition is 1.5%.
For the molecule `CN(C)c1cc(-c2ccccc2)nc(N)n1`, the growth inhibition was -13.3% in assay [1] and -15.5% in assay [2]. In assay [3], the viability increase is -6.2%. In addition, the viability in assay [4] was 64.2%; in assay [5], 55.8%. Besides, in assay [6], the inhibition is 2.73%. Further, the RAM network inhibition in assay [7] was 0.09%.
With `c1ccc(CSc2nnc(-c3ccco3)n2Cc2ccco2)cc1`, the growth inhibition in assay [1] was -5.04%; in assay [2], 0.405%. Moreover, in assay [3], the viability increase was -3.83%. For the same molecule, the viability was 88.6% in assay [4] and 87.4% in assay [5]. Moreover, the inhibition in assay [6] is 1.85%. In addition, the RAM network inhibition in assay [7] was 3.53%.
With `COc1cc(NC(=O)CCCC(=O)OCC(F)(F)C(F)F)nc(OC)n1`, the growth inhibition in assay [1] was -5.42%; in assay [2], -21.7%. For the same molecule, the viability increase in assay [3] is -0.22%. The viability in assay [4] is 102%; in assay [5], 98.9%. In assay [6], the inhibition is 1.37%. Also, the RAM network inhibition in assay [7] is 0.92%.
For the molecule `O=S(=O)(Nc1ccc2nc(C(F)(F)F)[nH]c2c1)c1ccccc1`, the growth inhibition in assay [1] was -1.94%; in assay [2] it was -0.635%. Further, the viability increase in assay [3] is 0.27%. Further, the values for the viability in assay [4] and in assay [5] were 85.5% and 82%, respectively. In addition, the inhibition in assay [6] is 0.97%. Also, the RAM network inhibition in assay [7] was 1.68%.
In the case of `COc1cc(C)c(S(=O)(=O)NCc2ccc3c(c2)OCO3)cc1C`, the figures for the growth inhibition in assay [1] and in assay [2] were -2.38% and 3%, respectively. Besides, the viability increase in assay [3] is 0.6%. Moreover, the viability in assay [4] is 106%; in assay [5], 102%. Further, the inhibition in assay [6] was -0.055%. For the same molecule, the RAM network inhibition in assay [7] was -0.06%.
For `O=C(Cn1ncc2c1-c1ccccc1OC2)N(Cc1ccco1)C1CCCCC1`, the growth inhibition in assay [1] is 0.715%; in assay [2], -5.62%. The viability increase in assay [3] was -2.69%. For the same molecule, the viability is 78.5% in assay [4] and 74.9% in assay [5]. Moreover, in assay [6], the inhibition was 2.08%. The RAM network inhibition in assay [7] is 3.96%.
As to `CCCCNc1ncnc2c1cnn2-c1ccc(C)cc1C`, the figures for the growth inhibition in assay [1] and in assay [2] were 6.55% and 9.48%, respectively. In addition, the viability increase in assay [3] is -3.72%. The results for the viability in assay [4] and in assay [5] were 92.8% and 89.2%, respectively. Besides, the inhibition in assay [6] was -0.12%. The RAM network inhibition in assay [7] was 0.27%.
Consider `O=C1c2ccccc2-c2ncnc3c(N4CCOCC4)cc(N4CCOCC4)c1c23`, for which the growth inhibition is -12.8% in assay [1] and -3.37% in assay [2]. In addition, the viability increase in assay [3] is -7.53%. The viability in assay [4] is 79.2%; in assay [5] it was 80.9%. Also, in assay [6], the inhibition was -0.74%. For the same molecule, the RAM network inhibition in assay [7] was -1.52%.
Regarding `O=C(Cn1c(=O)oc2cc(S(=O)(=O)N3CCCC3)ccc21)N1CCN(c2ccccn2)CC1`, the figures for the growth inhibition in assay [1] and in assay [2] were 4.62% and 6.56%, respectively. Moreover, the viability increase in assay [3] was 0.96%. The figures for the viability in assay [4] and in assay [5] were 90% and 92.5%, respectively. For the same molecule, in assay [6], the inhibition is 2.1%. In assay [7], the RAM network inhibition is 6.22%.
Regarding `CCOc1ccc(-c2nnc3ccc(SCC(=O)N4CCCCC4)nn23)cc1`, the growth inhibition in assay [1] is -0.225%; in assay [2], 9.67%. Also, the viability increase in assay [3] was -4.24%. Moreover, the viability in assay [4] is 110%; in assay [5], 101%. The inhibition in assay [6] was 2.06%. Also, the RAM network inhibition in assay [7] was 1.25%.
Regarding `COC1=C(OC)c2ccccc2C(C(=O)O)N/C1=C(/C)Nc1ccncc1` (stereo unspecified), the values for the growth inhibition in assay [1] and in assay [2] were -5.63% and -2.54%, respectively. Also, in assay [3], the viability increase was -0.91%. The results for the viability in assay [4] and in assay [5] were 94.7% and 91.5%, respectively. In addition, the inhibition in assay [6] is 1.11%. Moreover, the RAM network inhibition in assay [7] was -1.82%.
For the molecule `Cc1noc(NS(=O)(=O)c2ccc(NC(=O)CSc3nc4c(cc3C#N)CCC4)cc2)c1C`, the growth inhibition is 4.79% in assay [1] and 48% (active) in assay [2]. Besides, the viability increase in assay [3] was 1.01%. For the same molecule, the results for the viability in assay [4] and in assay [5] were 107% and 98.3%, respectively. Further, the inhibition in assay [6] was 0.805%. For the same molecule, the RAM network inhibition in assay [7] was 8.22%.
Turning to `CCC(=O)N1CC2(C)CN(C(=O)CC)CC(C)(C1)C2`, the growth inhibition was -6.27% in assay [1] and -24.9% in assay [2]. In addition, the viability increase in assay [3] is -0.75%. Further, the values for the viability in assay [4] and in assay [5] were 95.3% and 97%, respectively. In addition, the inhibition in assay [6] is 1.59%. Besides, the RAM network inhibition in assay [7] is -0.16%.
For the molecule `Cc1cccc(C)c1NC(=O)C1(N(Cc2ccco2)C(=O)CC2NC(=O)NC2=O)CCCCC1` (stereo unspecified), the values for the growth inhibition in assay [1] and in assay [2] were -7.47% and -10.5%, respectively. In assay [3], the viability increase was -2.27%. Further, the values for the viability in assay [4] and in assay [5] were 92.7% and 93.9%, respectively. In addition, the inhibition in assay [6] is 1.23%. Also, the RAM network inhibition in assay [7] was 0.68%.
